In ChEMBL document CHEMBL4014289, “Synthesis and evaluation of a ligand targeting the μ and δ opioid receptors for drug delivery to lung cancer” (Bioorg Med Chem Lett, 2017):
pKi: −log10 of the molar value. Active and inactive are the calls of the source. No cut-off for these calls is given here.

Columns and labels:
[1] = Displacement of [3H]DADLE from delta opioid receptor in guinea pig brain membrane; type: cell membranes, Cavia porcellus
[2] = Antitumor activity against human SQC cells xenografted in nude mouse model assessed as tumor growth inhibition at 0.1 mg/kg administered daily relative to control; type: functional; settings: read-out: TGI
Kidney [3] = experiment: Drug uptake in Nu/Nu mouse kidney xenografted with HEK cells expressing delta opioid receptor (unknown origin); type: ADME, tissue-based
How it was run: (§1)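 Mice carrying HEK xenografts transfected with μ (HEK-mu) or δ (HEK-delta) opioid receptor. […] Mice were sacrificed at 4 h, and organs and tissues were collected and weighed. Radioactivity was counted against a standard tube and expressed as %ID/gram.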

Heart = experiment: Drug uptake in Nu/Nu mouse heart xenografted with HEK cells expressing delta opioid receptor (unknown origin); type: ADME, tissue-based; how it was run: as §1
Liver = experiment: Drug uptake in Nu/Nu mouse liver xenografted with HEK cells expressing delta opioid receptor (unknown origin); type: ADME, tissue-based; how it was run: as §1
Spleen = experiment: Drug uptake in Nu/Nu mouse spleen xenografted with HEK cells expressing delta opioid receptor (unknown origin); type: ADME, tissue-based; how it was run: as §1
Intestine [4] = experiment: Drug uptake in Nu/Nu mouse intestine xenografted with HEK cells expressing delta opioid receptor (unknown origin); type: ADME, tissue-based; how it was run: as §1
[5] = Drug uptake in Nu/Nu mouse skin xenografted with HEK cells expressing delta opioid receptor (unknown origin); type: ADME, Zone of skin; how it was run: as §1
[6] = Drug uptake in Nu/Nu mouse tumor xenografted with HEK cells expressing delta opioid receptor (unknown origin); type: ADME, Neoplasm; how it was run: as §1
[7] = Drug uptake in Nu/Nu mouse skin xenografted with HEK cells expressing mu opioid receptor (unknown origin); type: ADME, Zone of skin; how it was run: as §1
[8] = Drug uptake in Nu/Nu mouse tumor xenografted with HEK cells expressing mu opioid receptor (unknown origin); type: ADME, Neoplasm; how it was run: as §1
Intestine [9] = experiment: Drug uptake in Nu/Nu mouse intestine xenografted with HEK cells expressing mu opioid receptor (unknown origin); type: ADME, tissue-based; how it was run: as §1
Kidney [10] = experiment: Drug uptake in Nu/Nu mouse kidney xenografted with HEK cells expressing mu opioid receptor (unknown origin); type: ADME, tissue-based; how it was run: as §1
[11] = target: Delta-type opioid receptor (Homo sapiens) (UniProt P41143); experiment: Binding affinity to delta opioid receptor (unknown origin) expressed in HEK cells at 10 nM by confocal microscopic method; type: cell-based
How it was run: (§2)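 HEK cells transfected to overexpress the δ-opioid receptor were incubated with a rhodamine-labelled naltrexone-derived conjugate for 1 h. They were given the conjugate alone or with a 100-fold higher concentration of naltrindole as competitor. Uptake and internalisation were imaged by confocal microscopy.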

[12] = target: Delta-type opioid receptor (Homo sapiens) (UniProt P41143); experiment: Binding affinity to delta opioid receptor (unknown origin) expressed in HEK cells at 10 nM in presence of DOR antagonist […] after 1 hr by confocal microscopic method; type: cell-based; how it was run: as §2
[13] = target: Mu-type opioid receptor (Homo sapiens) (UniProt P35372); experiment: Binding affinity to mu opioid receptor (unknown origin) expressed in HEK cells at 25 nM by confocal microscopic method; type: cell-based
How it was run: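 HEK cells transfected to overexpress the μ-opioid receptor were treated with 25 nM rhodamine-labelled naltrexone-derived conjugate for 1 h. […] Cell-associated fluorescence and internalisation were imaged by confocal microscopy.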

Chain of Delta-type opioid receptor (Homo sapiens) (P41143 whole entry): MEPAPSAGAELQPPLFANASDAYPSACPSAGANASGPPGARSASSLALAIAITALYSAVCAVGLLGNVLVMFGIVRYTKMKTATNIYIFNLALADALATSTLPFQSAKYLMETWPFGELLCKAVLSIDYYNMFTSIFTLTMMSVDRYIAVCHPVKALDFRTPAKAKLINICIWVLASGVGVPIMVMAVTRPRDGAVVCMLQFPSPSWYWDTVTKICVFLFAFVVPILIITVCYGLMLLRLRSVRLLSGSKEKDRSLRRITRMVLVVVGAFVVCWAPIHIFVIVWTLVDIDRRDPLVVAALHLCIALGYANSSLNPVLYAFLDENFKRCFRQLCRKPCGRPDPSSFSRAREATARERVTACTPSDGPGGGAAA
Chain of Mu-type opioid receptor (Homo sapiens) (P35372 whole entry): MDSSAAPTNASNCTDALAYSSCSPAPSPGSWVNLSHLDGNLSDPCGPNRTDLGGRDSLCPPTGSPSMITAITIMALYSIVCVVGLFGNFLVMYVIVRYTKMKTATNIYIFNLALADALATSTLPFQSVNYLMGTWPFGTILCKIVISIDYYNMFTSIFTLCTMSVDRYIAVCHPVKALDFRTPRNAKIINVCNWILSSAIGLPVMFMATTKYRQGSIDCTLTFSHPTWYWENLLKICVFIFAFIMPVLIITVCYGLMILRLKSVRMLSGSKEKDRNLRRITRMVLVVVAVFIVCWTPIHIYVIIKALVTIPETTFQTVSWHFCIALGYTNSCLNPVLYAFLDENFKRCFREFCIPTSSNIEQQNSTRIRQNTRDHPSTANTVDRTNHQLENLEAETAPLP

For O=C1CC[C@@]2(O)[C@H]3Cc4ccc(O)c5c4[C@@]2(CCN3CC2CC2)[C@H]1O5 [NALTREXONE], the pKi [1] was 7.98 and the inhibition in vivo at 0.1 mg/kg [2] was 84%.
In the case of NC(CNC(=O)CCOCCOCCOCCOCCNC(=O)CCC(=O)NCCCCCn1cc(-c2ccc(C(=O)N[C@@H]3CC[C@@]4(O)[C@H]5Cc6ccc(O)c7c6[C@@]4(CCN5CC4CC4)[C@H]3O7)cn2)nn1)C(=O)NCC(N)C(=O)NC(CC(=O)O)C(=O)NC(CS)C(=O)O (stereo partly specified), the Drug uptake (Kidney [3]) was “Active”, the Drug uptake (Heart) was “Active” and the Drug uptake (Liver) was “Active”. The Drug uptake (Spleen) was “Active”, the Drug uptake (Intestine [4]) was “Active” and the Drug uptake [5] was “Active”. The Drug uptake [6] was “Active”.
With NC(CNC(=O)CCOCCOCCOCCOCCNC(=O)CCC(=O)NCC(=O)NCC(=O)N[C@@H]1CC[C@@]2(O)[C@H]3Cc4ccc(O)c5c4[C@@]2(CCN3CC2CC2)[C@H]1O5)C(=O)NC(CC(=O)O)C(=O)NC(CS)C(=O)O (stereo partly specified) the Drug uptake [7] was “Active”, the Drug uptake [8] was “Active” and the Drug uptake (Intestine [9]) was “Active”. The Drug uptake (Kidney [10]) was “Active”.
In the case of CCN(CC)c1ccc2c(-c3ccc(NC(=S)NCCCCCn4cc(-c5ccc(C(=O)N[C@@H]6CC[C@@]7(O)[C@H]8Cc9ccc(O)c%10c9[C@@]7(CCN8CC7CC7)[C@H]6O%10)cn5)nn4)cc3C(=O)O)c3ccc(=[N+](CC)CC)cc-3oc2c1, the Activity [11] was “Active” and the Activity [12] was “Active”.
In the case of CCN(CC)c1ccc2c(-c3ccc(NC(=S)NCC(=O)NCC(=O)N[C@@H]4CC[C@@]5(O)[C@H]6Cc7ccc(O)c8c7[C@@]5(CCN6CC5CC5)[C@H]4O8)cc3C(=O)O)c3ccc(=[N+](CC)CC)cc-3oc2c1, the Activity [13] was “Active”.
